Screens: PubChem, Broad Institute
Compounds with a hit are over-represented: about 2.2% of the library has one in this group of screens.
S100A4 MyoIIA = blocks human S100A4 binding to myosin IIA peptide; P26447; inhibition, % at 10.7 µM; S100A4/TAMRA-MyoIIA peptide fluorescence polarization; AID 652163; hit rate 0.14% among 360,000;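 active means mean inhibition of at least 70% across replicates, with every replicate also reaching that level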
Target sequence (P26447 whole entry, looked up): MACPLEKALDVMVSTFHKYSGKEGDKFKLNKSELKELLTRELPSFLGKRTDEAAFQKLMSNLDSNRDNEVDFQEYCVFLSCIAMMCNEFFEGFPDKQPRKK
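Test system – S100A4 monomer (human) · Compound – single-point compound testing · Schedule – 5 min incubation before reading · Probe or stimulus – TAMRA-labelled myosin IIA heavy-chain peptide probe, 5 nM · Benchmarks – neutral control DMSO, positive control TFP · Medium – Calcium-containing HEPES buffer, pH 7.2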
dFosB act-1 = mouse delta FosB homodimer activation. activation, % at 25 µM. purified delta FosB, TAMRA-CDK5 oligo fluorescence polarization; percent of positive-control signal above neutral wells. AID 493131. hit rate 0.99% among 340,000. P13346;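 active means mean activation above about 17%, with every replicate also reaching it, limit read from the data, passing the limit was not always enough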
Target sequence (P13346 whole entry, looked up): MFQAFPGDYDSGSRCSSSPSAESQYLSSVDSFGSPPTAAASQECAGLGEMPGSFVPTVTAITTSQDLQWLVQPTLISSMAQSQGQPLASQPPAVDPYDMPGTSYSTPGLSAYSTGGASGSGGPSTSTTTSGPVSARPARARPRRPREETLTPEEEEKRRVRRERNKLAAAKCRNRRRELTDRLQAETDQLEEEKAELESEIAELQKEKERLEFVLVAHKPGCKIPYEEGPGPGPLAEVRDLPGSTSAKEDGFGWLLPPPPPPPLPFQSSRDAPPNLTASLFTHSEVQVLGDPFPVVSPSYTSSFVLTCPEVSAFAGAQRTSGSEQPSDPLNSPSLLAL
FGF22 binding = shifts melting point of recombinant human FGF22; hit rate 1.5% among 340,000; Q9HCT0; activity (Tm shift, normalised), % at 9.99 µM; AID 651658; recombinant FGF22 thermal shift, SYPRO orange fluorescence; percent of sucrose octasulfate shift, DMSO zero;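 active means mean Tm shift, scaled 0 neutral to 100 positive control, at about 1.3% or above, every replicate too, limit read from the data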
Target sequence (Q9HCT0 whole entry, looked up): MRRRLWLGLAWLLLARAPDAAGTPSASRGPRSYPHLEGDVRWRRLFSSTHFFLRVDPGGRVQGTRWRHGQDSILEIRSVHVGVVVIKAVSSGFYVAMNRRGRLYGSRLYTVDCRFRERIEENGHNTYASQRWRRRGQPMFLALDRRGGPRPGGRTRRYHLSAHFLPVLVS
F508del corr = correctors of CFTR F508del function in bronchial epithelial cells; CFBE cells, YFP halide quenching; stimulated with forskolin plus potentiator P3; % fluorescence drop versus neutral controls; activity (quench increase), % at 7.58 µM; hit rate 0.36% among 350,000;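 active means mean added fluorescence quench of at least 8% versus neutral control, with both replicates also reaching 8%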;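 further: cells transiently co-express mutant CFTR-F508del with the halide-sensitive YFP; corrector assay measuring rescue of mutant channel to the surface after 24 h compound exposure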
dFosB act-2 = activators of mouse delta FosB homodimer DNA binding. shares compounds with dFosB act-1. purified delta FosB, TAMRA-CDK5 oligo fluorescence polarization; normalised: neutral wells 0, positive control 100. activation, % at 24.9 µM. 2,400 tested, under 10 active. AID 588690;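 active means highest replicate activation at or above 34% and every replicate reaching that threshold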;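 further: higher polarization means more probe DNA bound by delta FosB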
Numbers without * were called inactive; . = not tested or not shown.

SMILES	S100A4 MyoIIA	dFosB act-1	FGF22 binding	F508del corr	dFosB act-2
CN(C)C(=O)C[C@H]1CC[C@@H]2[C@H](COC[C@@H](O)CN2CC2CCCC2)O1	-3.3	.	0.0	-1.5	.
COc1ccc(C)cc1NC(=O)CNC(=O)Cn1ccc2ccccc2c1=O	.	47.1*	.	.	-1.2
C/C(=N/NC(=O)c1ccc2c(c1)OCO2)c1ccc(NC(=O)c2ccc(F)cc2)cc1	-3.4	42.6*	-0.1	-1.6	1.9
C[C@H]1CN([C@@H](C)CO)S(=O)(=O)c2ccc(-c3cccc(F)c3)cc2O[C@H]1CN(C)C	-10.2	.	0.0	0.9	.
COc1cc(OC)cc(-c2c(C#Cc3ccsc3)c3cc(-c4cc(OC)c(OC)c(OC)c4)ccc3n2C)c1	-3.8	-4.5	0.1	0.2	.
CCN(CC)CCOc1ccc(Br)cc1	.	-11.0	.	.	.
CCCNC(=O)C[C@@H]1C[C@@H]2c3cc(NC(=O)Nc4ccc(OC)cc4)ccc3O[C@@H]2[C@@H](CO)O1	12.7	.	-0.4	-2.7	.
O=C(C[C@H]1CC[C@H]2[C@@H](COC[C@@H](O)CN2Cc2ccc3c(c2)OCO3)O1)Nc1ccc(-c2ccccc2)cc1	.	.	-0.3	2.5	.
C[C@H](CO)N1C[C@H](C)[C@@H](CN(C)C(=O)Nc2ccc(C(F)(F)F)cc2)Oc2ccc(NC(=O)C3CC3)cc2CC1=O	5.9	.	-0.1	-1.8	.
COc1cccc(CN2CCNC(=O)C2CC(=O)NCCN2CCOCC2)c1OC (configuration not stated)	-3.5	-14.2	0.2	1.8	.
Cc1ccc(S(=O)(=O)N(C)C[C@H]2OCCCC[C@H](C)Oc3ccc(NC(=O)c4ccccc4)cc3C(=O)N([C@@H](C)CO)C[C@@H]2C)cc1	-9.8	.	-0.3	-0.6	.
COCCNC(=O)C[C@H]1CC[C@@H]2[C@H](COC[C@H](O)CN2S(=O)(=O)c2ccccc2C)O1	9.0	.	-0.2	6.1	.
O=C(Cc1ccccn1)NCC[C@H]1CC[C@@H](NC(=O)Nc2ccc(F)cc2)[C@@H](CO)O1	-7.2	.	-0.1	0.6	.
Cc1ccc(NC(=O)Cn2nc(-c3ccco3)ccc2=O)cc1Cl	-6.0	77.7*	0.2	-3.1	0.0
COc1cccc(-n2nnc3c(=O)n(CC(=O)Nc4ccccc4C)cnc32)c1	-0.1	1.2	0.1	7.1	.
CC(C)NC(=O)N(C)C[C@@H]1OCCCC[C@H](C)Oc2ccc(NC(=O)Nc3ccc(F)cc3)cc2C(=O)N([C@H](C)CO)C[C@@H]1C	3.1	.	-0.6	0.3	.
O=C(NNC(=O)C1CC1)c1ccc(-c2ccccc2)cc1	-2.1	-3.4	-0.1	4.1	.
C[C@H]1CN([C@@H](C)CO)C(=O)c2cc(NC(=O)C3CC3)ccc2O[C@@H]1CN(C)S(=O)(=O)c1cccs1	3.1	.	0.0	0.6	.
Cc1nc2cc(C(=O)OCC(=O)NC34CC5CC(CC(C5)C3)C4)ccc2n1-c1ccccc1	.	65.4*	.	.	-0.7
COc1ccc(S(=O)(=O)Nc2ccc3c(c2)C(=O)N([C@H](C)CO)C[C@@H](C)[C@@H](CN(C)C)OCCCC[C@@H](C)O3)cc1	-2.4	.	-0.4	1.3	.
Cc1nonc1NC(=O)c1oc2ccc(F)cc2c1C	-4.5	28.9*	-0.3	0.4	1.8
Cc1noc(C(=O)Nc2ccc(F)c(Cl)c2)c1Cl	0.3	24.0*	0.0	-1.8	3.8
Cc1cc(OCC(=O)Nc2cc(-c3nn4c(C)nnc4s3)ccc2C)ccc1Cl	-1.8	37.7*	0.0	-4.5	5.1
COc1ccc(-n2nc(C(=O)NCC(=O)NCc3cccc(F)c3)c3ccccc3c2=O)cc1Cl	-12.1	25.6*	0.5	1.0	4.2
CO[C@@H]1CN(C)C(=O)c2cc(NC(C)=O)ccc2OC[C@H](C)N(CC2CC2)C[C@H]1C	14.6	.	-0.2	2.4	.
SMILES	S100A4 MyoIIA	dFosB act-1	FGF22 binding	F508del corr	dFosB act-2
COc1ccc(NC(=O)Nc2ccc3c(c2)C(=O)N([C@H](C)CO)C[C@@H](C)[C@H](CN(C)S(=O)(=O)c2ccc(F)cc2)OCCCC[C@H](C)O3)cc1	6.7	.	-0.2	-1.0	.
O=C(Nc1ccc([N+](=O)[O-])cc1)Nc1nc(-c2ccc(Cl)s2)cs1	1.8	28.7*	0.2	2.9	7.4
O=C(C[C@@H]1C=C[C@@H](NC(=O)C2CC2)[C@H](CO)O1)NCc1ccncc1	-0.2	.	0.1	1.0	.
Cc1cc(C)n(CC(=O)NNC(=O)CCCOc2ccc(Cl)cc2C)n1	-2.2	34.0*	0.1	1.2	3.8
CN(C)c1nc(N/N=C\c2ccc(Cl)c([N+](=O)[O-])c2)nc(Nc2ccc(F)cc2)n1	.	118.3*	.	.	-16.6
COc1ccc(-c2nc(Cc3ccc(Cl)cc3)no2)cc1OC	.	50.4*	.	.	-0.3
O=C(N/N=C\c1cccc(Cl)c1)c1ccc(Cn2cc(Br)c([N+](=O)[O-])n2)o1	.	33.4*	.	.	-0.9
CCOC(=O)CSc1ccc2nnc(CCNS(=O)(=O)c3ccccc3)n2n1	2.6	-3.0	0.9	0.9	.
CCc1ccc(NC(=O)CSc2nc(N)c(NC(=O)c3ccc(F)c(F)c3)c(=O)[nH]2)cc1	10.7	29.4*	0.0	-1.5	3.6
CCN(CC)CCCNC(=O)c1cc(Cl)c(NC(=O)C2=C(C)OCCS2)cc1OC	-7.7	-4.1	-0.1	.	.
Cc1noc(C)c1S(=O)(=O)N(C)C[C@@H]1Oc2ccc(NC(=O)Nc3ccccc3)cc2CC(=O)N([C@H](C)CO)C[C@@H]1C	.	.	.	-0.9	.
COc1cc(/C=C(\C#N)c2nc3ccccc3[nH]2)ccc1OC(=O)c1ccco1	3.0	26.6*	0.2	.	3.9
O=C(O)c1cc2c(o1)CCC/C2=N\O	-0.9	3.7	0.1	-0.3	.
COc1ccc2nc(NC(=O)Cn3cnc4ccccc4c3=O)sc2c1	-0.5	30.8*	-0.3	-2.0	2.4
O=C(N/N=C/c1ccc2c(c1)OCO2)c1ccc(NC(=O)c2ccccc2Cl)cc1	-2.8	22.6*	0.0	-2.5	-4.7
Cc1ccc(CNC(=O)c2ccc(N3CCC4(CC3)CC(c3cccc(Br)c3)=NO4)c(NC(=O)c3c(Cl)cccc3Cl)c2)cc1	-0.9	24.1*	0.0	-1.1	0.8
CC=Cc1ccc2n(c1=O)C[C@@H]1[C@@H](CO)[C@H](C(=O)NCCN3CCCCC3)N(C(C)=O)[C@H]21 (mixture of isomers)	3.6	.	.	2.9	.
O=C(Nc1ccc(Cl)cc1)NN1CC(=O)N(c2cccc(C(F)(F)F)c2)CC1=O	-1.1	31.1*	0.0	-2.9	-1.0
Cc1ccccc1Nc1nc(Nc2ccccc2C)nc(SC2=NCCS2)n1	1.5	1.2	0.0	5.6	.
COc1ccc(C)c2sc(NC(=O)c3cccc(N4C(=O)CCC4=O)c3)nc12	-20.8	52.7*	-0.1	2.1	6.8
CCN(CC(=O)Nc1ccc(NC(C)=O)cc1)C(=O)/C=C/c1cn(-c2ccccc2)nc1-c1ccc(F)cc1	2.0	21.0*	0.2	-6.2	0.7
O=C1Nc2ccccc2O/C1=C\c1c(F)cccc1Cl	1.8	24.7*	-0.3	1.3	0.5
Cc1ccc(CSc2nnc(SCC(=O)N/N=C/c3c[nH]c4ccccc34)s2)cc1	0.7	81.1*	-0.1	-6.0	8.5
